The values that follow come from ChEMBL document CHEMBL4043082, “Clerodane Diterpenoid Glucosides from the Stems of Tinospora sinensis” (J Nat Prod, 2017).

pIC50: −log10 of the molar value.

Test [1] has as its system N9. Description: Inhibition of LPS-induced nitric oxide production in mouse N9 cells by Griess reaction based assay. In kind it is functional, cell-based. In outline:
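N9 microglial cells activated with LPS; nitrite accumulation in culture supernatants measured by Griess reaction; microglial cell viability checked in parallel by MTT assay.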
In general terms: The Griess reaction detects nitrite, a stable product of nitric oxide.

Test [2] deals with HeLa. Description: Cytotoxicity against human HeLa cells assessed as reduction in cell viability incubated for 48 hrs by MTT assay. It is filed as functional, cell-based. In outline:
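HeLa cells seeded at 8 × 10^3 per well, exposed in triplicate to 2.5, 5, 10, 20 and 50 μM of each compound at 37 °C for 48 h; doxorubicin as positive control. MTT (5 mg/mL) added for 4 h, formazan dissolved in DMSO, absorbance at 570 nm; IC50 by Logit method.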

In general, pIC50 refers to −log10 of the IC50, conventionally taken in molar units. For the compound `COc1cc(/C=C/C(=O)O[C@H]2C[C@H](O)[C@H](O)[C@@H]3[C@@H]2CC[C@@]2(O)C(=O)O[C@H](c4ccoc4)C[C@@]32C)ccc1O[C@@H]1O[C@H](CO)[C@@H](O)[C@H](O)[C@H]1O`, the pIC50 in test [1] is not above 4.00; in test [2] it was not above 5.00.

Regarding `CC(=O)O[C@H]1C[C@@H](O[C@@H]2O[C@H](CO)[C@@H](O)[C@H](O)[C@H]2O)[C@H]2CC[C@@]3(O)C(=O)O[C@H](c4ccoc4)C[C@@]3(C)[C@@H]2[C@H]1O`, the figures for the pIC50 in test [1] and in test [2] were not above 4.00 and not above 5.00, respectively.

For `COc1cc(/C=C/C(=O)O[C@H]2C[C@H](OC(C)=O)[C@H](O)[C@@H]3[C@@H]2CC[C@@]2(O)C(=O)O[C@H](c4ccoc4)C[C@@]32C)ccc1O[C@@H]1O[C@H](CO)[C@@H](O)[C@H](O)[C@H]1O`, the figures for the negative-log IC50 (pIC50) in test [1] and in test [2] were not above 4.00 and not above 5.00, respectively.

With `COc1cccc2c1C(=O)c1c(O)c3c(c(O)c1C2=O)C[C@@](O)(C(=O)CO)C[C@@H]3O[C@H]1C[C@H](N)[C@H](O)[C@H](C)O1` [DOXORUBICIN], the pIC50 in test [2] is 6.49.

As for `C[C@@]12CC[C@@]3(O)C(=O)O[C@H](c4ccoc4)C[C@@]3(C)[C@@H]1[C@@H](O[C@@H]1O[C@H](CO)[C@@H](O)[C@H](O)[C@H]1O)C=CC2=O`, the pIC50 in test [1] is not above 4.00; in test [2], not above 5.00.

As to `COc1cc(/C=C/C(=O)O[C@@H]2C[C@H](O)[C@H](O)[C@@H]3[C@@H]2CC[C@@]2(O)C(=O)O[C@H](c4ccoc4)C[C@@]32C)ccc1O[C@@H]1O[C@H](CO)[C@@H](O)[C@H](O)[C@H]1O`, the pIC50 in test [1] is not above 4.00; in test [2], not above 5.00.

For the compound `C[C@@]12C[C@@H](c3ccoc3)OC(=O)[C@]1(O)CC[C@]1(C)[C@H]2[C@H]2C=C[C@]1(O[C@@H]1O[C@H](CO)[C@@H](O)[C@H](O)[C@H]1O)C(=O)O2`, the negative-log IC50 (pIC50) in test [1] was not above 4.00; in test [2] it was not above 5.00.

Take `COc1cc(/C=C\C(=O)O[C@@H]2C[C@H](OC(C)=O)[C@H](O)[C@@H]3[C@@H]2CC[C@@]2(O)C(=O)O[C@H](c4ccoc4)C[C@@]32C)ccc1O[C@@H]1O[C@H](CO)[C@@H](O)[C@H](O)[C@H]1O`: the pIC50 is not above 4.00 in test [1] and not above 5.00 in test [2].

On to `CC(=O)O[C@@H]1[C@@H]2[C@H](CC[C@@]3(O)C(=O)O[C@H](c4ccoc4)C[C@@]23C)[C@H](O[C@@H]2O[C@H](CO)[C@@H](O)[C@H](O)[C@H]2O)C[C@@H]1O`, for which the figures for the pIC50 in test [1] and in test [2] were not above 4.00 and not above 5.00, respectively.

For `COc1cc(/C=C/C(=O)O[C@@H]2C[C@H](OC(C)=O)[C@H](O)[C@@H]3[C@@H]2CC[C@@]2(O)C(=O)O[C@H](c4ccoc4)C[C@@]32C)ccc1O[C@@H]1O[C@H](CO)[C@@H](O)[C@H](O)[C@H]1O`, the pIC50 in test [1] was not above 4.00; in test [2], not above 5.00.

For the compound `COc1cc(/C=C/C(=O)O[C@@H]2C[C@H](O)[C@H](OC(C)=O)[C@@H]3[C@@H]2CC[C@@]2(O)C(=O)O[C@H](c4ccoc4)C[C@@]32C)ccc1O[C@@H]1O[C@H](CO)[C@@H](O)[C@H](O)[C@H]1O`, the negative logarithm of the IC50 (pIC50) in test [1] was not above 4.00; in test [2], not above 5.00.

For the compound `C[C@@]12C[C@@H](c3ccoc3)OC(=O)[C@]1(O)CC[C@H]1[C@H]2[C@@H](O)[C@@H](O)C[C@H]1O[C@@H]1O[C@H](CO)[C@@H](O)[C@H](O)[C@H]1O`, the pIC50 in test [1] was not above 4.00; in test [2], 5.08.

As to `CC(=O)O[C@@H]1[C@@H]2[C@H](CC[C@@]3(O)C(=O)O[C@H](c4ccoc4)C[C@@]23C)[C@H](O[C@@H]2O[C@H](CO)[C@@H](O)[C@H](O)[C@H]2O)C[C@@H]1OC(C)=O`, the negative logarithm of the IC50 (pIC50) in test [1] was not above 4.00; in test [2], not above 5.00.

As to `COc1cc(/C=C/C(=O)O[C@@H]2CC[C@H](O)[C@@H]3[C@@H]2CC[C@@]2(O)C(=O)O[C@H](c4ccoc4)C[C@@]32C)ccc1O[C@@H]1O[C@H](CO)[C@@H](O)[C@H](O)[C@H]1O`, the pIC50 was not above 4.00 in test [1] and not above 5.00 in test [2].
